TCR CD3 inh – inhibitors of human TCR-CD3 interaction, primary screen, biochemical, fluorescence, TAMRA-labeled TCR probe; T-cell receptor (TCR); AID 651800, 2012; inhibition, % at 9.4 µM; 360,000 tested, 0.37% active; in the data active = inhibition above about 19%;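 also: recombinant mutant TCR 2C K166C tagged with TAMRA read by polarization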
PRMT1 FP inh – PRMT1 methyltransferase inhibitors, primary screen, biochemical, fluorescence polarization. inhibition, % at 2.79 µM. 370,000 tested, 1.3% active. Protein arginine N-methyltransferase 1 (Homo sapiens), Q99873. AID 652257, 2013. recombinant PRMT1, activity-based probe fluorescence polarization;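 active = inhibition above about 21% made by adding two undisclosed values, limit read from the data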
HTRA1 inh – HTRA1 serine protease inhibitors, primary screen, biochemical, fluorescence polarization, HTS. recombinant HTRA1, FP-rhodamine activity-based probe. inhibition, % at 5.96 µM. 340,000 tested, 0.5% active; in the data active = inhibition above about 36%
SIAE inh – human SIAE inhibitors, primary screen, biochemical, fluorescence polarization, FP-Rh probe, 1536-well HTS; Sialate O-acetylesterase (Homo sapiens), Q9HAT2; SIAE FP-Rh probe binding; inhibition, % at 9.66 µM; 370,000 tested, 0.69% active;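 active = inhibition above a cutoff: mean of compounds within the control limits plus 3 SD of those, cut at about 17% in these data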
mABHD4 FP – ABHD4 inhibitors, primary screen, biochemical, fluorescence polarization, mouse; (Lyso)-N-acylphosphatidylethanolamine lipase (Mus musculus), Q8VD66; purified mABHD4, FP-Rh probe fluorescence polarization; inhibition, % at 8.92 µM; 370,000 tested, 0.54% active; AID 720543, 2013;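 active = inhibition exceeding the mean over every tested compound plus 3 SD, cut at about 30% in these data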
Target sequence (Q8VD66 whole entry, looked up): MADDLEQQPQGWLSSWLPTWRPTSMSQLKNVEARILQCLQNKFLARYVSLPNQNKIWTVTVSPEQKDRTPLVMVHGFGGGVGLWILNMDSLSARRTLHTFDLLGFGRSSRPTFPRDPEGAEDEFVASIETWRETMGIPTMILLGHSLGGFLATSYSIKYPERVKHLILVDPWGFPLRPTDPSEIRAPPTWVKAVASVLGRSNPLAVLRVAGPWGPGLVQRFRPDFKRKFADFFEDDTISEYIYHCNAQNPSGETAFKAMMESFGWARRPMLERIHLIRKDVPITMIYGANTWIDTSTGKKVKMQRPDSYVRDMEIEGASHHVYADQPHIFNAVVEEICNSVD
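system = mouse ABHD4 enzyme, wild type | medium = HEPES pH 7.0, NaCl, Pluronic buffer | also added = FP-Rh probe | incubation = Enzyme–compound pre-incubation 45 min, then probe 60 min, both 25 °C | technique = fluorescence polarization, excitation 525 nm, emission 598 nm, BODIPY TMR filters | controls = S159A mutant high control, sample median low control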
Each line names hits and unclear results; the compound was inactive in the other large screens. Only some compounds are listed: those with a hit (about 2.5% of all), similar ones and a draw of the others.

COC(=O)/C(=C/Nc1ccccc1)[N+](=O)[O-]	none
Cc1cc(-c2csc(NCc3ccccc3)n2)c(C)n1C	HTRA1 inh 37 (no result: TCR CD3 inh, PRMT1 FP inh, SIAE inh, mABHD4 FP)
O=C(COc1cccnc1[N+](=O)[O-])c1ccc(Cl)s1	PRMT1 FP inh 52
COc1ccc(S(=O)(=O)N2CCN(c3cnccn3)CC2)cc1OC	PRMT1 FP inh 21
CC(C)CCNC(=O)C(NS(=O)(=O)c1ccc2c(c1)c(=O)n(C)c(=O)n2C)c1ccccc1 (stereo not given)	PRMT1 FP inh 21
CCC(c1nnc(SCC(=O)NCCc2ccc(Cl)cc2Cl)o1)N(C)C (stereo not given)	PRMT1 FP inh 21
N#Cc1cc2c(nc1SCc1ccc(Cl)nc1)CCCCC2	none
COc1ccc2cc1Oc1ccc(cc1)C[C@H]1c3c(cc4c(c3Oc3cc5c(cc3OC)CCN(C)[C@@H]5C2)OCO4)CCN1C	SIAE inh 19
CC1=NN(c2ccccc2)C(=O)/C1=C/c1cn(C)c2ccccc12	none
O=C(O)c1ccc(-n2cccc2/C=C2/NC(=O)N(c3ccccc3)C2=O)cc1	TCR CD3 inh 24
CC(=O)c1c(N2CCOCC2)nc2ccc(Br)cc2c1-c1ccccc1	SIAE inh 19 (no result: HTRA1 inh)
Cc1nc2sc(C(=O)NCc3ccc4c(c3)OCO4)c(N)c2c(C)c1Cl	PRMT1 FP inh 22 (no result: TCR CD3 inh, HTRA1 inh)
Cc1ccc(N2C(=O)c3ccccc3C2C(=O)c2ccc(O)cc2O)cc1 (stereo not given)	PRMT1 FP inh 24
COc1ccc(S(=O)(=O)N2CCN(c3ccccc3)CC2)cc1OC	none (no result: HTRA1 inh)
CCn1ccc(C(=O)NC2=NCCS2)n1	PRMT1 FP inh 24
COC(=O)[C@H]1C[C@@]2(c3ccccc3)c3ccccc3N(S(=O)(=O)c3ccccc3)[C@H]2N1	none (no result: TCR CD3 inh, HTRA1 inh)
CC(/C=C/c1ccccc1)=N/NC(=O)Cn1nnc(N)n1	none (no result: HTRA1 inh)
O=C(O)c1ccc(S(=O)(=O)Nc2ccc(O)c(Sc3nc4ccccc4s3)c2)cc1	PRMT1 FP inh 22
Cc1ccc(C(=O)N/C(=C\c2cn(C)c3ccccc23)C(=O)OCCN(C)C)cc1	none
CCNC(=S)NNC(=O)c1ccccc1Cl	none
N#C/C(=C/c1ccc(F)cc1)S(=O)(=O)c1ccccc1	none
Cc1ccc(NNS(=O)(=O)c2ccc(C)cc2)cc1	PRMT1 FP inh 64
COc1ccc(N2C(=NC(=O)C3CCCO3)SC3CS(=O)(=O)CC32)cc1 (stereo not given)	none
CCOC(=O)Oc1ccc2c(=O)c(Oc3cc(C)cc(C)c3)coc2c1	HTRA1 inh 49
CC(C(=O)Nc1ccccc1-c1ccccc1)N(C)Cc1nc2ccccc2c(=O)[nH]1 (stereo not given)	none
OC(c1ccccc1)c1ccncc1 (stereo not given)	none
COc1cc(C(c2c(C(=O)O)[nH]c3ccccc23)c2c(C(=O)O)[nH]c3ccccc23)ccc1OCc1ccccc1	mABHD4 FP 50
COc1ccc2nc(Nc3sc4c(c3C(N)=O)CCCC4)sc2c1	PRMT1 FP inh 45
C=CCn1c(SCC(C)=O)nc2sc3c(c2c1=O)CCC3	none
CCOC(=O)C1=C(C)N=c2s/c(=C3/C(=O)Nc4ccccc43)c(=O)n2C1c1ccc(C)cc1 (stereo not given)	PRMT1 FP inh 23
Cc1ccc(S(=O)(=O)N2CCN(Cc3cc(C(C)(C)C)ccc3O)CC2)cc1	none
C=C1C(=O)c2sccc2C(c2ccc(OC)c(OC)c2)C1COC(C)=O (stereo not given)	PRMT1 FP inh 24
Cc1ccc(-c2nc3sc(C#N)c(N)n3c(=O)c2C#N)cc1	PRMT1 FP inh 81
CC1Cc2nc(SCC(=O)c3ccccc3)n(Cc3ccccc3)c(=O)c2S1 (stereo not given)	none
CCOC(=O)Oc1ccc2c(=O)c(Oc3cccc(C)c3)coc2c1	HTRA1 inh 51
CN(C)C/C=C(\c1ccc(Br)cc1)c1cccnc1	none
O=C(c1ccccc1)C(Sc1ncn[nH]1)c1ccccc1 (stereo not given)	PRMT1 FP inh 23
Cc1ccc(S(=O)(=O)N2C(=O)CCC2C(=O)N2CCCCC2)cc1 (stereo not given)	none
CCOc1ccc(N=Nc2ccc(O)c3ncccc23)cc1	none
COc1ccc(S(=O)(=O)Nc2cc3c4c(c2)C(C)C(=O)N4CCC3)cc1OC (stereo not given)	none (no result: TCR CD3 inh, PRMT1 FP inh, SIAE inh, mABHD4 FP)
C=CCNC(=O)/C(=C/c1ccco1)NC(=O)c1ccc(Br)o1	none
O=C(O)/C(=C\c1ccc(Cl)c([N+](=O)[O-])c1)c1ccc(S(=O)(=O)N2CCCC2)s1	PRMT1 FP inh 23
Cc1ccc(C2NC(=S)N3C(c4ccc(C)cc4)NC(=S)N23)cc1 (stereo not given)	PRMT1 FP inh 22
COc1ccc(NS(=O)(=O)c2cccc(C(=O)NCc3ccco3)c2)cc1	PRMT1 FP inh 23
S=C1CCC(c2ccc(Br)cc2)=NN1c1ccccc1	none
CC(C)c1ccc([C@@H]2O[C@H](C)CC3=C2C(=O)OC(C)(C)O3)cc1	none (no result: HTRA1 inh)
CC(C)OC(=O)CSc1nnc(-c2ccccn2)n1-c1ccccc1	none
CSc1nsc(SCC(=O)N2CCN(c3ccccc3)CC2)n1	none
O=C(O)CCC(C(=O)O)n1c(O)c(C2=c3ccccc3=NC2=O)sc1=S (stereo not given)	PRMT1 FP inh 23
CCCc1nc2ccc(Cl)cn2c1Cc1cccc(Cl)c1	none (no result: HTRA1 inh)
Cc1cccc(NC(=O)CSc2nnc(Cn3cnc4ccccc43)o2)c1	none
O=C(O)c1[nH]c2ccccc2c1C(c1cc(Cl)cc([N+](=O)[O-])c1O)c1c(C(=O)O)[nH]c2ccccc12	mABHD4 FP 68
COc1ccc(Br)cc1C(=O)Nc1ccc(N2CCCC2)cc1	TCR CD3 inh 19
COc1ccc(S(=O)(=O)N2CCN(C(=O)CN3C(=O)NC(C)(C)C3=O)CC2)cc1	none
COc1ccc2cc3cc(C(=O)N4CCN(c5ccccn5)CC4)oc3nc2c1	none
O=C1C=CC2(O[C@H](c3ccccc3)[C@@H](c3ccccc3)O2)[C@H](Sc2ccccc2O)C1	PRMT1 FP inh 96
NC(=O)c1sc2nc(-c3ccccc3)c3c(c2c1N)CCCC3	PRMT1 FP inh 25
CCCCNC(=S)Nc1cccc(C(C)=O)c1	none
O=C(O)c1ccc(N/N=C/c2ccc(-c3cc(Cl)ccc3Cl)o2)cc1	none
CCOc1ccc(CNc2ccc3c(c2)ncn3C)cc1	none
COc1ccc(NC(=O)CSc2nnc(-c3ccccc3C)n2N)cc1	PRMT1 FP inh 21
COc1ccc(NC(=O)/C(Cl)=C(/Cl)S(=O)(=O)Cc2ccccc2)cn1	PRMT1 FP inh 24
